# LMPTP block – blocks human LMPTP phosphatase; recombinant LMPTP-A, OMFP fluorogenic substrate, fluorescence intensity; inhibition, % at 20 µM; 360,000 tested, 0.22% active; AID 651560;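 active = compounds that cut the enzyme signal by at least half of the control window in the single-dose screen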;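 note: plate controls were DMSO wells with enzyme plus substrate for no effect and substrate without enzyme for full effect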
#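 test system = LMPTP-A | amount = 0.625 nM LMPTP-A final | reagent = fluorogenic phosphatase substrate OMFP at 400 µM final | incubation = 50 min at room temperature | benchmarks = no-enzyme low control, uninhibited high control | medium = Bis-Tris pH 6.0, DTT, detergent | signal = fluorescence intensity of OMFP turnover product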
# SUMO1 PPI mod – SUMO1-SIM interaction modulation; SUMO1 binding to a labelled peptide, TR-FRET, 1 h; AID 602429; P63165; 360,000 tested, 0.33% active; inhibition, % at 20 µM; in the data active = inhibition above about 37%
# DNMT1 block – blocks human DNA methyltransferase DNMT1; P26358; DNMT1 molecular beacon, Hinp1I cleavage, fluorescence; inhibition (reported as % activation of signal), % at 10 µM; 360,000 tested, 0.83% active; in the data active = inhibition above about 50%
# Scp1 inh – inhibitors of human Scp-1 phosphatase; Q9GZU7; Recombinant Scp1, phosphopeptide, malachite green phosphate absorbance; inhibition, % at 20 µM; 340,000 tested, 0.88% active; AID 493091;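 active = inhibition above about 50% at 20 µM, limit read from the data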;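 note: plate controls were DMSO wells with enzyme for no effect and wells lacking enzyme for full effect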
#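 Incubation: 45 min enzyme reaction at room temperature / System: truncated SCP-1 phosphatase (76-261aa) / Reagent: Phospho 17-mer peptide substrate / Buffer or medium: Acidic Tris acetate buffer with magnesium and detergent / Signal: absorbance at 630 nm / Doses: one concentration, 20 µM, with 1.0% DMSO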
# STEP block – blocks human striatal-enriched tyrosine phosphatase; inhibition, % at 20 µM; 360,000 tested, 0.25% active; recombinant STEP, OMFP fluorogenic substrate, fluorescence; AID 588621;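 active = inhibition at 20 µM, scaled per plate between control wells, above about 37%, limit read from the data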;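 note: 0% = DMSO with enzyme and substrate and 100% = substrate only without enzyme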
#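 medium = Bis-Tris buffer pH 6.0, 2.5 mM DTT, 0.005% Tween 20 | test system = STEP (striatal-enriched tyrosine phosphatase) enzyme, cell-free | measure = normalized % inhibition | compound dosing = 20 µM, 1% DMSO | also added = 25 µM OMFP | schedule = reaction 20 min, ambient temperature | measured by = fluorescence read at 480 nm ex / 540 nm em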
# HKDC1 inh – blocks human hexokinase HKDC1 activity; recombinant HKDC1, G6PDH/diaphorase resazurin coupled fluorescence; inhibition, % at 20 µM; 340,000 tested, 0.16% active;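 active = inhibition above about 35% when tested at 20 µM, limit read from the data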;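 note: plate controls were DMSO wells with enzyme for no effect and DMSO wells lacking enzyme for full effect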
#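 Assay system – recombinant HKDC1 (HK5) hexokinase enzyme, produced in-house · Input – HKDC1 at 5 µg/mL · Reagent – glucose plus 1 mM ATP as hexokinase substrates · Timing – 90 min reaction incubation at room temperature, dark · Measured by – G6PDH/diaphorase-coupled fluorescence, 1 mM NADP, 100 µM resazurin, 525/613 nm · Benchmarks – DMSO-enzyme wells negative, buffer-substituted wells positive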
# Beacon interf DR – beacon fluorescence artifact, dose response counter-screen. 200 tested, under 10 active. AID 602382. molecular beacon fluorescence, spectral interference counter-screen. shares compounds with DNMT1 block. IC50, µM; call rule not given here
# DNMT1 inh conf – confirmation of human DNMT1 inhibitors; shares compounds with DNMT1 block; DNMT1 molecular beacon HinP1I cleavage, fluorescence; inhibition, % at 10 µM; 2,300 tested, 8% active;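 active = average inhibition of at least 30% in the single-concentration confirmation test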
# DNMT1 interf – counter-screen for DNMT1 inhibitors: spectral interference; shares compounds with DNMT1 block; DNMT1 molecular beacon spectral interference counterscreen, fluorescence 485/520; activation (fluorescence interference), % at 10 µM; 2,300 tested, 1% active;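 active = activation of at least 30% at 10 µM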;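 note: DNMT1 catalytic domain with a HinP1I cleavage step and a FAM/dabcyl DNA beacon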
# * marks the source's active call; other numbers are inactive results; . = no result shown; + = active, no number. An excerpt weighted towards active compounds, which were near 1.8% of everything screened.
SMILES,LMPTP block,SUMO1 PPI mod,DNMT1 block,Scp1 inh,STEP block,HKDC1 inh,DNMT1 inh conf,DNMT1 interf,others
O=C(O)CN1C(=O)/C(=C\c2cc(Br)ccc2OCc2ccccc2Cl)SC1=S,16,22,65*,34,15,17,71*,-8,Beacon interf DR=>99
Cc1ccc(-c2nn(-c3ccccc3)cc2C=C2SC(=S)N(CCS(=O)(=O)O)C2=O)cc1,82*,72*,76*,.,5,.,107*,-14,Beacon interf DR=>99
O=C(NCc1ccc2c(c1)OCO2)C1CCN(C(=O)Nc2ccc(Cl)cc2)CC1,-1,0,75*,-3,1,-5,6,1,
CS(=O)(=O)C1=NN2C(=N)/C(=C\c3ccc(OC(=O)c4ccco4)cc3)C(=O)N=C2S1,2,-5,10,34,4,14,.,.,
Cc1cc2cc(C)c(NCCNC(=O)c3ccccc3)nc2cc1C,1,5,-3,-2,5,12,.,.,
Cc1ccc(C(=O)Nc2nc(-c3ccc([N+](=O)[O-])cc3)cs2)o1,11,-8,51*,-10,-3,-6,5,2,
Cc1cccc(C(=O)NNC(=O)c2ccc(NS(=O)(=O)c3cccs3)cc2)c1C,-1,2,3,-4,0,-5,.,.,
CC(C)OCCCNC(=O)c1c(N)n(/N=C/c2cccs2)c2nc3ccccc3nc12,0,-4,60*,-7,-1,2,6,9,
CSc1ccc(/C=C2\C(=N)N3N=C(CC(=O)N4CCOCC4)SC3=NC2=O)cc1,0,-1,1,19,-2,-1,.,.,
Cn1c(=O)c2nc3ccccc3nc2n(C)c1=O,0,-30,4,-5,-2,-9,.,.,
O=C(c1ccccc1)c1ccc(O)c(O)c1O,51*,20,78*,66*,32,11,7,-3,
Cc1nc2ncnn2c(C)c1C/C=C/c1ccccc1,-4,-3,0,-3,0,-7,.,.,
COc1ccc2nc(N3C(=O)/C(=C/c4ccc(Cl)cc4)NC3=S)sc2c1,27,29,100*,1,11,20,1,-4,
COc1ccccc1CNC(=O)C1(c2ccc(Cl)cc2)CC1,-1,0,9,-3,-2,-12,.,.,
O=C(/C=C/c1ccco1)NC(=S)Nc1ccc(O)c(-c2nc3ccccc3s2)c1,5,9,67*,-5,5,-3,2,0,
O=C(CN1C(=O)S/C(=C\c2ccc(-c3cc(C(=O)O)ccc3Cl)o2)C1=O)Nc1ccc2c(c1)OCO2,74*,114*,97*,.,90*,.,22,-13,Beacon interf DR=>99
CCCCCCCCN1[C@@H](CC(=O)OC)c2cc(F)ccc2S1(=O)=O,52*,6,82*,-15,1,6,3,5,
O=C(N=Nc1c(O)[nH]c2ccc(Br)cc12)c1cc(-c2cccs2)nc2ccccc12,3,5,65*,7,0,-3,-1,-12,
O=C(N/N=C/C=C/c1ccco1)c1cccc([N+](=O)[O-])c1,12,1,16,43,1,4,.,.,
CCCN(CC(=O)Nc1ccccc1C)C(=O)c1ccc(N2CCCC2)c([N+](=O)[O-])c1,1,-23,1,-1,6,-2,.,.,
COc1cc2cc(Oc3ccc4ccc(=O)oc4c3)c(=O)oc2cc1OC1OC(COC(=O)CC(C)(O)CC(=O)O)C(O)C(O)C1O (stereo not drawn),-2,11,9,28,-3,-7,.,.,
COc1ccccc1N1CCN(/N=C/c2ccc(Cl)c([N+](=O)[O-])c2)CC1,2,-9,99*,4,4,-3,35*,6,Beacon interf DR=>99
OCC[C@@H]1C[C@H](O)[C@@H](O)[C@@]2(CCc3ccccc3CO2)O1,-1,0,0,0,0,-2,.,.,
Cc1cccc(NC(=O)CN2C(=O)N/C(=C/c3ccc(C)s3)C2=O)c1,0,-9,1,6,-4,-13,.,.,
Cc1cc(NC(=O)c2cncc(Br)c2)ccc1NC(=O)c1cc2ccccc2o1,1,38,75*,4,9,7,10,-2,
SMILES,LMPTP block,SUMO1 PPI mod,DNMT1 block,Scp1 inh,STEP block,HKDC1 inh,DNMT1 inh conf,DNMT1 interf,others
CCOc1ccc(NC(=O)CN(C)C(=O)c2cc3c(s2)CCC3)cc1OCC,17,16,94*,.,5,.,15,-2,
CC(=O)c1ccc(-n2nnnc2SCC(=O)NC2CCCCC2)cc1,-1,-2,68*,-5,-1,-5,5,3,
O=c1c2c(nc3nc(Cc4ccccc4)[nH]n13)CCC2,0,-1,61*,-6,-4,0,2,3,
Cc1ccc(NC(=O)CCSCCC(=O)Nc2ccc(C)c(C)c2)cc1C,1,-1,-1,-6,2,1,.,.,
c1ccc2c(c1)C1=NCCN1c1ccccc1-2,3,2,66*,.,3,.,48*,0,Beacon interf DR=>99
O=c1oc2c3c4c(cc2s1)CCCN4CCC3,67*,9,85*,3,3,7,-3,-2,
COc1ccc(NC(=O)CN(c2ccccc2)S(=O)(=O)N(C)C)cc1Cl,1,6,-1,-13,-4,-4,.,.,
CC(=O)c1ccc(N2CCN(C(=O)c3ccccc3SCC(=O)NCc3ccco3)CC2)c(F)c1,1,-6,5,-4,-2,-4,.,.,
O=C(N/N=C/c1cc(Br)ccc1O)c1ccncc1,0,-4,0,-17,-3,-26,.,.,
Cc1cccc(C)c1OCc1cn(CC(=O)c2ccc(O)cc2)nn1,-2,0,58*,1,0,29,3,-1,
CC(=O)Nc1ccc(/C=N/N2CCCCC2)cc1,-1,-3,3,-1,1,4,.,.,
COc1ccc(NC(=O)CN2C(=O)S/C(=C/c3cccn3-c3ccc(C(=O)O)cc3)C2=O)cc1,77*,14,78*,.,86*,.,12,-1,
CC(Sc1nc2cc([N+](=O)[O-])ccc2n1-c1ccc(F)cc1)C(=O)NCc1ccc2c(c1)OCO2 (stereo not drawn),3,-12,-16,-5,6,1,.,.,
CCNc1ccc(Br)cc(C(=O)/C=C/c2ccc3c(c2)OCO3)c1=O,54*,22,89*,6,4,21,1,1,
